In experiment [1] the test system is wildtype S. aureus (Newman). The experiment can be described thus: Growth inhibition. Type of experiment: cell-based, Staphylococcus aureus.
Experiment [2] concerns S. aureus ΔtarO knockout strain. The experiment in a line: Counterscreen: growth inhibition of WTA null. In kind it is cell-based, Staphylococcus aureus. The gist of the method: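 Library compounds were screened in duplicate at ~15 µM final against wildtype S. aureus Newman. In parallel they were counterscreened against the WTA-null ΔtarO strain to find growth inhibition that is suppressed when WTA is absent. Growth was read as OD600 and averaged over the duplicates.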
On the technique in general: Counterscreens check selectivity or assay interference.

For experiment [3], the system named is Lipid II pool levels in S. aureus. The experiment in a line: Assay to detect Lipid II abundance after antibiotic treatment. Type of experiment: cell-based, Staphylococcus aureus. The conditions noted are these: S. aureus cultures treated for ten minutes. The gist of the method:
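S. aureus cultures were exposed for 10 min to test compound or to peptidoglycan-synthesis inhibitor controls that either deplete or accumulate Lipid II. Lipid II was then extracted and labelled with biotin-d-Lys to measure its pool level.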

In the next experiment the test system is B. subtilis. The experiment in a line: Growth inhibition of B. subtilis. Type of experiment: cell-based, Bacillus subtilis.
The test system of the next experiment is wildtype B. subtilis. The experiment can be described thus: Disk diffusion assay against wildtype B. subtilis. Type of experiment: cell-based, Bacillus subtilis. On the technique in general: A growth-free zone around the sample is the usual read-out of agar diffusion tests.
Experiment [4] relates to B. subtilis strain KS002 (TagGH replaced with S. aureus TarGH). The experiment can be described thus: Disk diffusion assay against B. subtilis strain KS002 expressing S. aureus TarGH. Type of experiment: cell-based, Bacillus subtilis. The conditions noted are these: strain expressing the S. aureus transporter.
The target of another experiment is TarGH (Staphylococcus aureus, UniProt Q2G2X5). The experiment in a line: ATPase activity of reconstituted TarGH in proteoliposomes. Type of experiment: biochemical. The conditions noted are these: 1.0 µM compound; compared with TarH E169Q mutant.

Converted amounts (≈) assume the structure as drawn.

For `Cc1c(CC(=O)N2CCC[C@H]2C(=O)O)c(=O)oc2c(C)c3occ(-c4ccc(Cl)cc4)c3cc12` [Compound 2], in experiment [1], the “minimum inhibitory concentration (MIC)” value was found to be 0.125 µg/mL (≈ 0.26 µM). In experiment [1] (compared with targocil), the “MIC relative to that of targocil” value is “eight-fold lower”. Besides, the “activity against the ΔtarO strain” value in experiment [2] was “no activity”. Further, the “effect on Lipid II pool levels” value in experiment [3] is reported as “depleted Lipid II”. The “growth inhibition of B. subtilis” value with B. subtilis is reported as “did not inhibit growth”. Further, the zone of inhibition result with wildtype B. subtilis is listed as “did not show a zone of inhibition”; in experiment [4] it was “dose-dependent inhibition zone”. Further, the “ATPase activity of the WT transporter in the presence of compound” value on TarGH was “comparable to that of a TarGH mutant containing a mutation that impairs ATP hydrolysis”.

Take `CCN(CC)c1nc2c(S(=O)(=O)c3ccc(Cl)cc3)nnn2c2cc(OC)c(OC)cc12` [targocil]: the “effect on Lipid II pool levels” value in experiment [3] is reported as “depleted Lipid II”.

Take bacitracin: the “effect on Lipid II pool levels” value in experiment [3] was “depleted Lipid II”.

The values above are taken from article PMC5699463 (Journal of the American Chemical Society, 2017).
